Assay results from publication PMC5035790 (Annals of Oncology, 2016).
Marks after values point to notes of the source that are not given here.

Test system: patients with advanced solid tumors or non-Hodgkin's lymphoma
Assay: Phase I dose-escalation study: safety, tolerability, MTD, adverse events
Assay type: in vivo, human
Method in brief: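 Adults with advanced solid tumours (plus NHL and type 2 diabetic expansion cohorts) received a 1-h IV infusion on days 1, 8 and 15 of 28-day cycles over 0.1–1.2 mg/kg. Accelerated titration escalated the dose by 100% per cohort. MTD was the highest dose given to six patients with ≤1 DLT. Fasting was 8 h pre- and 3 h post-start on cycle 1 day 1. AEs were assessed at planned times each cycle and at follow-up.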

[1] = diabetic expansion, 0.4 mg/kg, n=6
[2] = solid tumors expansion, 0.8 mg/kg, n=25

SMILES: COc1c(OCCCN2CCOCC2)ccc2c1N=C(NC(=O)c1cnc(N)nc1)N1CCN=C21 [copanlisib, Copanlisib]
- Drug-related hyperglycemia, grade 3 (cohort 4, 0.8 mg/kg, n=7): 4 (57) n (%)
- Drug-related hypertension, all grades (cohort 4, 0.8 mg/kg, n=7): 1 (14) n (%)
- Drug-related hypertension, grade 3 (cohort 4, 0.8 mg/kg, n=7): 0 n (%)
- Drug-related nausea, all grades (cohort 4, 0.8 mg/kg, n=7): 1 (14) n (%)
- Drug-related nausea, grade 3 (cohort 4, 0.8 mg/kg, n=7): 0 n (%)
- Drug-related oral cavity mucositis, all grades (cohort 4, 0.8 mg/kg, n=7): 0 n (%)
- Drug-related oral cavity mucositis, grade 3 (cohort 4, 0.8 mg/kg, n=7): 0 n (%)
- Drug-related rash/desquamation, all grades (cohort 4, 0.8 mg/kg, n=7): 0 n (%)
- Drug-related rash/desquamation, grade 3 (cohort 4, 0.8 mg/kg, n=7): 0 n (%)
- Drug-related vomiting, all grades (cohort 4, 0.8 mg/kg, n=7): 1 (14) n (%)
- Drug-related vomiting, grade 3 (cohort 4, 0.8 mg/kg, n=7): 0 n (%)
- Any drug-related AE (cohort 5, 1.2 mg/kg, n=3): 3 (100) n (%)
- Drug-related AEs of grade 3 (cohort 5, 1.2 mg/kg, n=3): 2 (67) n (%)
- Drug-related AEs of grade 4 (cohort 5, 1.2 mg/kg, n=3): 1 (33) n (%)
- Drug-related diarrhea, all grades (cohort 5, 1.2 mg/kg, n=3): 0 n (%)
- Drug-related diarrhea, grade 3 (cohort 5, 1.2 mg/kg, n=3): 0 n (%)
- Drug-related fatigue, all grades (cohort 5, 1.2 mg/kg, n=3): 0 n (%)
- Drug-related fatigue, grade 3 (cohort 5, 1.2 mg/kg, n=3): 0 n (%)
- Drug-related hyperglycemia, all grades (cohort 5, 1.2 mg/kg, n=3): 3 (100) n (%)
- Drug-related hyperglycemia, grade 3 (cohort 5, 1.2 mg/kg, n=3): 1 (33) n (%)
- Drug-related hypertension, all grades (cohort 5, 1.2 mg/kg, n=3): 0 n (%)
- Drug-related hypertension, grade 3 (cohort 5, 1.2 mg/kg, n=3): 0 n (%)
- Drug-related nausea, all grades (cohort 5, 1.2 mg/kg, n=3): 1 (33) n (%)
- Drug-related nausea, grade 3 (cohort 5, 1.2 mg/kg, n=3): 0 n (%)
- Drug-related oral cavity mucositis, all grades (cohort 5, 1.2 mg/kg, n=3): 0 n (%)
- Drug-related oral cavity mucositis, grade 3 (cohort 5, 1.2 mg/kg, n=3): 0 n (%)
- Drug-related rash/desquamation, all grades (cohort 5, 1.2 mg/kg, n=3): 0 n (%)
- Drug-related rash/desquamation, grade 3 (cohort 5, 1.2 mg/kg, n=3): 0 n (%)
- Drug-related vomiting, all grades (cohort 5, 1.2 mg/kg, n=3): 1 (33) n (%)
- Drug-related vomiting, grade 3 (cohort 5, 1.2 mg/kg, n=3): 0 n (%)
- Any drug-related AE [1]: 5 (83) n (%)
- Drug-related AEs of grade 3 [1]: 3 (50) n (%)
- Drug-related AEs of grade 4 [1]: 0 n (%)
- Drug-related diarrhea, all grades [1]: 1 (17) n (%)
- Drug-related diarrhea, grade 3 [1]: 0 n (%)
- Drug-related fatigue, all grades [1]: 0 n (%)
- Drug-related fatigue, grade 3 [1]: 0 n (%)
- Drug-related hyperglycemia, all grades [1]: 1 (17) n (%)
- Drug-related hyperglycemia, grade 3 [1]: 1 (17) n (%)
- Drug-related hypertension, all grades [1]: 2 (33) n (%)
- Drug-related hypertension, grade 3 [1]: 2 (33) n (%)
- Drug-related nausea, all grades [1]: 2 (33) n (%)
- Drug-related nausea, grade 3 [1]: 0 n (%)
- Drug-related oral cavity mucositis, all grades [1]: 0 n (%)
- Drug-related oral cavity mucositis, grade 3 [1]: 0 n (%)
- Drug-related rash/desquamation, all grades [1]: 1 (17) n (%)
- Drug-related rash/desquamation, grade 3 [1]: 1 (17) n (%)
- Drug-related vomiting, all grades [1]: 0 n (%)
- Drug-related vomiting, grade 3 [1]: 0 n (%)
- diabetic ketoacidosis (during the study): no patients
- patients with elevated aminotransferase grade ≥3 (laboratory finding): five
- patients who discontinued because of AEs (n=57): Four
- hyperglycemia grade 4, regardless of causality (n=57, text): 2%
- serious drug-related AEs (six of 57 patients): 11%
- Any drug-related AE [2]: 20 (80) n (%)
- Drug-related AEs of grade 3 [2]: 12 (48) n (%)
- Drug-related AEs of grade 4 [2]: 0 n (%)
- Drug-related diarrhea, all grades [2]: 2 (8) n (%)
- Drug-related diarrhea, grade 3 [2]: 0 n (%)
- Drug-related fatigue, all grades [2]: 2 (8) n (%)
- Drug-related fatigue, grade 3 [2]: 0 n (%)
- Drug-related hyperglycemia, all grades [2]: 15 (60) n (%)
- Drug-related hyperglycemia, grade 3 [2]: 8 (32) n (%)
- Drug-related hypertension, all grades [2]: 5 (20) n (%)
- Drug-related hypertension, grade 3 [2]: 2 (8) n (%)
- Drug-related nausea, all grades [2]: 7 (28) n (%)
- Drug-related nausea, grade 3 [2]: 0 n (%)
- Drug-related oral cavity mucositis, all grades [2]: 2 (8) n (%)
- Drug-related oral cavity mucositis, grade 3 [2]: 0 n (%)
- Drug-related rash/desquamation, all grades [2]: 6 (24) n (%)
- Drug-related rash/desquamation, grade 3 [2]: 2 (8) n (%)
- Drug-related vomiting, all grades [2]: 3 (12) n (%)
- Drug-related vomiting, grade 3 [2]: 0 n (%)
- Any drug-related AE (total, n=57): 49 (86) n (%)
- Drug-related AEs of grade 3 (total, n=57): 29 (51) n (%)
- Drug-related AEs of grade 4 (total, n=57): 2 (4)^b n (%)
- Drug-related diarrhea, all grades (total, n=57): 9 (16) n (%)
- Drug-related diarrhea, grade 3 (total, n=57): 1 (2) n (%)
- Drug-related fatigue, all grades (total, n=57): 6 (11) n (%)
- Drug-related fatigue, grade 3 (total, n=57): 0 n (%)
- Drug-related hyperglycemia, all grades (total, n=57): 36 (63) n (%)
- Drug-related hyperglycemia, grade 3 (total, n=57): 17 (30) n (%)
- Drug-related hypertension, all grades (total, n=57): 12 (21) n (%)
- Drug-related hypertension, grade 3 (total, n=57): 8 (14) n (%)
- Drug-related nausea, all grades (total, n=57): 21 (37) n (%)
- Drug-related nausea, grade 3 (total, n=57): 0 n (%)
- Drug-related oral cavity mucositis, all grades (total, n=57): 6 (11) n (%)
- Drug-related oral cavity mucositis, grade 3 (total, n=57): 0 n (%)
- Drug-related rash/desquamation, all grades (total, n=57): 9 (16) n (%)
- Drug-related rash/desquamation, grade 3 (total, n=57): 4 (7) n (%)
- Drug-related vomiting, all grades (total, n=57): 7 (12) n (%)
- Drug-related vomiting, grade 3 (total, n=57): 0 n (%)
- patients with drug-related grade 4 AEs (two patients, three events): 4%
